Results gathered from unrelated publications.
Target: Ephrin type-A receptor 5 (EPHA5, Homo sapiens, UniProt P54756)

| SMILES | observed | method | tested at | remaining binding [%] |
| --- | --- | --- | --- | --- |
| CCN1CCN(Cc2ccc(C(=O)Nc3ccc(C)c(Oc4ccc5c(c4)CC(=O)N5)c3)cc2C(F)(F)F)CC1 | binding | competition with immobilised ligand | 1 µM | 100 |
| CNC(=O)Nc1ccc2c(c1)[C@@]1(CC2)OC(=O)N(CC(=O)N(Cc2ccc(F)cc2)[C@@H](C)C(F)(F)F)C1=O | cell-free assay | competition with immobilised ligand | 1 µM | 94 |
| Nc1ncc2c(n1)-c1c([nH]c3ccc(C#CC4CC4)cc13)CCCC2 | binding | competition with immobilised ligand | 1 µM | 97 |
| CCC(=N\O)/C(C)=C/c1ccc(F)cc1 | cell-free assay | competition with immobilised ligand | 1 µM | 64 |
| O=C(c1ccc(Nc2ncc(Cl)c(-c3cc4ccccc4s3)n2)cc1)N1CCC(N2CCCC2)CC1 | binding | competition with immobilised ligand | 1 µM | 86 |
| CNCc1ccccc1-c1csc([C@@H](C)Nc2nc(C)nc3cc(OC)c(OC)cc23)c1 | cell-free assay | competition with immobilised ligand | 1 µM | 88 |
| FC(F)(F)Oc1cccc(-c2cnc3ccc(-c4ccncc4)nn23)c1 | cell-free assay | competition with immobilised ligand | 5 µM | 90 |
| CN(C)c1nccc(-c2cnn3ncccc23)n1 | binding |  | 1 µM | 100 |
| C[C@@]1(Cc2ccc(C#N)cc2)C(=O)N(c2cc(Cl)cc(Cl)c2)c2ncc(C(=O)NC3(c4nc(C5CCC5)no4)CC3)n21 | cell-free assay | competition with immobilised ligand | 1 µM | 100 |
| COc1ccnn2ncc(-c3ccnc(N(C)C)n3)c12 | binding |  | 1 µM | 100 |
| CNC(=O)[C@@H]1CC[C@@H](n2c(-c3ccc4cnccc4c3)nc3ccc(C(=O)NCc4cccc(C(N)=O)c4)cc32)C1 | binding | competition with immobilised ligand | 1 µM | 100 |
| CN(CCCC(F)(F)F)c1nccc(-c2cnn3ncccc23)n1 | binding |  | 1 µM | 100 |
| C[C@H](c1cccc(C#N)c1)n1cc(Cl)cc(C(N)=O)c1=N | cell-free assay | competition with immobilised ligand | 1 µM | 96 |
| c1cnn2ncc(-c3ccnc(N4CCC45COC5)n3)c2c1 | binding |  | 1 µM | 99 |
| O=C(NCCCN1CCOCC1)c1ccc(Nc2ncc(Cl)c(-c3ccc(Cl)s3)n2)cc1 | binding | competition with immobilised ligand | 1 µM | 99 |
| N[C@@H]1CCN(c2nccc(-c3cnn4ncccc34)n2)C1 | binding |  | 1 µM | 100 |
| CC1=C(C#N)[C@@H](c2ccc3[nH]nc(C)c3c2)C(C#N)=C(c2ccc(Cl)cc2)N1 | cell-free assay | competition with immobilised ligand | 1 µM | 100 |
| CN(C)c1ncc(F)c(-c2cnn3ncccc23)n1 | binding |  | 1 µM | 100 |
| O=C(NCCCN1CCOCC1)c1ccc(Nc2nccc(-c3cc4ccccc4s3)n2)cc1 | binding | competition with immobilised ligand | 1 µM | 88 |
| O=C(Nc1c[nH]nc1C(=O)NC1CCNCC1)c1cc(F)cc(F)c1 | binding | competition with immobilised ligand | 1 µM | 100 |
